Measurements taken from ChEMBL document CHEMBL1137674, “Synthesis and antibacterial evaluation of novel 4-alkyl substituted phenyl beta-aldehyde ketone derivatives” (2009).
Values after ≈ are worked out from the molar mass of the structure shown.

Assays:
Type in all cases: functional
Staphylococcus aureus [1] = assay: Antimicrobial activity against Staphylococcus aureus ATCC 25923 after 16 to 18 hrs by agar dilution method
Summary of the method: (§1)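 Agar dilution following NCCLS/CLSI, with twofold serial dilutions of the compounds and reference drugs in Mueller-Hinton agar. Inocula were overnight cultures (16-18 h, 37 °C) adjusted to 0.5 McFarland. Compounds were dissolved in DMSO, which served as the control. MIC was taken as the lowest concentration preventing viable growth after 16-18 h incubation.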

Escherichia coli = assay: Antimicrobial activity against Escherichia coli ATCC 25922 after 16 to 18 hrs by agar dilution method; summary of the method: as §1
Pseudomonas aeruginosa = assay: Antimicrobial activity against Pseudomonas aeruginosa ATCC 27853 after 16 to 18 hrs by agar dilution method; summary of the method: as §1
Staphylococcus aureus [2] = assay: Antimicrobial activity against methicillin-resistant Staphylococcus aureus isolate 1 after 16 to 18 hrs by agar dilution method
Summary of the method: (§2)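 Agar dilution MIC on Mueller-Hinton agar with the test agents mixed into the medium. MIC was read as the lowest concentration preventing viable growth after 16–18 h incubation.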

Staphylococcus aureus [3] = assay: Antimicrobial activity against methicillin-resistant Staphylococcus aureus isolate 2 after 16 to 18 hrs by agar dilution method; summary of the method: as §2
Staphylococcus aureus [4] = assay: Antimicrobial activity against methicillin-resistant Staphylococcus aureus isolate 3 after 16 to 18 hrs by agar dilution method; summary of the method: as §2
Staphylococcus aureus [5] = assay: Antimicrobial activity against methicillin-resistant Staphylococcus aureus isolate 4 after 16 to 18 hrs by agar dilution method; summary of the method: as §2
Staphylococcus aureus [6] = assay: Antimicrobial activity against methicillin-resistant Staphylococcus aureus isolate 5 after 16 to 18 hrs by agar dilution method; summary of the method: as §2
Staphylococcus aureus [7] = assay: Antimicrobial activity against Staphylococcus aureus isolate 7 after 16 to 18 hrs by agar dilution method; summary of the method: as §2
Staphylococcus aureus [8] = assay: Antimicrobial activity against Staphylococcus aureus isolate 8 after 16 to 18 hrs by agar dilution method; summary of the method: as §2
Staphylococcus aureus [9] = assay: Antimicrobial activity against Staphylococcus aureus isolate 9 after 16 to 18 hrs by agar dilution method
Staphylococcus aureus [10] = assay: Antimicrobial activity against Staphylococcus aureus isolate 10 after 16 to 18 hrs by agar dilution method
Staphylococcus aureus [11] = assay: Antimicrobial activity against Staphylococcus aureus isolate 1 after 16 to 18 hrs by agar dilution method
Staphylococcus aureus [12] = assay: Antimicrobial activity against Staphylococcus aureus isolate 2 after 16 to 18 hrs by agar dilution method; summary of the method: as §2
Staphylococcus aureus [13] = assay: Antimicrobial activity against Staphylococcus aureus isolate 3 after 16 to 18 hrs by agar dilution method
Staphylococcus aureus [14] = assay: Antimicrobial activity against Staphylococcus aureus isolate 4 after 16 to 18 hrs by agar dilution method
Staphylococcus aureus [15] = assay: Antimicrobial activity against Staphylococcus aureus isolate 5 after 16 to 18 hrs by agar dilution method
Staphylococcus aureus [16] = assay: Antimicrobial activity against Staphylococcus aureus isolate 6 after 16 to 18 hrs by agar dilution method

## CCCCCc1ccc(C(=O)CC(O)S(=O)(=O)[O-])cc1.[Na+] (configuration not stated)
Staphylococcus aureus [1]
  MIC: > 64 µg/mL
Escherichia coli
  MIC: > 64 µg/mL
Pseudomonas aeruginosa
  MIC: > 64 µg/mL

## CCc1ccc(C(=O)C/C=N/OC)cc1
Staphylococcus aureus [1]
  MIC: 4 µg/mL (≈ 19.5 µM)
Escherichia coli
  MIC: > 64 µg/mL
Pseudomonas aeruginosa
  MIC: > 64 µg/mL

## Cc1ccc(C(=O)C/C=N/O)cc1
Staphylococcus aureus [1]
  MIC: 64 µg/mL (≈ 361 µM)
Escherichia coli
  MIC: > 64 µg/mL
Pseudomonas aeruginosa
  MIC: > 64 µg/mL

## CO/N=C/CC(=O)c1ccccc1
Staphylococcus aureus [1]
  MIC: 64 µg/mL (≈ 361 µM)
Escherichia coli
  MIC: > 64 µg/mL
Pseudomonas aeruginosa
  MIC: > 64 µg/mL

## CO/N=C/CC(=O)c1ccc(C)cc1
Staphylococcus aureus [2]
  MIC: 8 µg/mL (≈ 41.8 µM)
Staphylococcus aureus [3]
  MIC: 8 µg/mL (≈ 41.8 µM)
Staphylococcus aureus [4]
  MIC: 8 µg/mL (≈ 41.8 µM)
Staphylococcus aureus [5]
  MIC: 8 µg/mL (≈ 41.8 µM)
Staphylococcus aureus [6]
  MIC: 8 µg/mL (≈ 41.8 µM)
Staphylococcus aureus [1]
  MIC: 4 µg/mL (≈ 20.9 µM)
Escherichia coli
  MIC: 64 µg/mL (≈ 335 µM)
Pseudomonas aeruginosa
  MIC: 64 µg/mL (≈ 335 µM)

## CCCCCc1ccc(C(=O)C/C=N/OC)cc1
Staphylococcus aureus [1]
  MIC: 4 µg/mL (≈ 16.2 µM)
Escherichia coli
  MIC: 64 µg/mL (≈ 259 µM)
Pseudomonas aeruginosa
  MIC: 64 µg/mL (≈ 259 µM)

## CCO/N=C/CC(=O)c1ccc(CC)cc1
Staphylococcus aureus [1]
  MIC: 4 µg/mL (≈ 18.2 µM)
Escherichia coli
  MIC: > 64 µg/mL
Pseudomonas aeruginosa
  MIC: > 64 µg/mL

## CC(C)c1ccc(C(=O)CC(O)S(=O)(=O)[O-])cc1.[Na+] (configuration not stated)
Staphylococcus aureus [1]
  MIC: > 64 µg/mL
Escherichia coli
  MIC: > 64 µg/mL
Pseudomonas aeruginosa
  MIC: > 64 µg/mL

## NC(=O)N/N=C/CC(=O)c1ccccc1
Staphylococcus aureus [1]
  MIC: > 64 µg/mL
Escherichia coli
  MIC: > 64 µg/mL
Pseudomonas aeruginosa
  MIC: > 64 µg/mL

## Cc1ccc(C(=O)CC=O)cc1
Staphylococcus aureus [1]
  MIC: > 64 µg/mL
Escherichia coli
  MIC: > 64 µg/mL
Pseudomonas aeruginosa
  MIC: > 64 µg/mL

## Cc1ccc(C(=O)C/C=N/NC(N)=S)cc1
Staphylococcus aureus [1]
  MIC: > 64 µg/mL
Escherichia coli
  MIC: > 64 µg/mL
Pseudomonas aeruginosa
  MIC: > 64 µg/mL

## CCc1ccc(/C(C/C=N/OC)=N\OC)cc1
Staphylococcus aureus [1]
  MIC: 32 µg/mL (≈ 137 µM)
Escherichia coli
  MIC: > 64 µg/mL
Pseudomonas aeruginosa
  MIC: > 64 µg/mL

## CCCCCc1ccc(C(=O)C/C=N/OCC)cc1
Staphylococcus aureus [1]
  MIC: 4 µg/mL (≈ 15.3 µM)
Escherichia coli
  MIC: > 64 µg/mL
Pseudomonas aeruginosa
  MIC: > 64 µg/mL

## O=CCC(=O)c1ccccc1
Staphylococcus aureus [1]
  MIC: > 64 µg/mL
Escherichia coli
  MIC: > 64 µg/mL
Pseudomonas aeruginosa
  MIC: > 64 µg/mL

## Cc1ccc(C(=O)C/C=N/NC(N)=O)cc1
Staphylococcus aureus [1]
  MIC: > 64 µg/mL
Escherichia coli
  MIC: > 64 µg/mL
Pseudomonas aeruginosa
  MIC: > 64 µg/mL

## CCO/N=C/CC(=O)c1ccc(C)cc1
Staphylococcus aureus [1]
  MIC: 4 µg/mL (≈ 19.5 µM)
Escherichia coli
  MIC: 64 µg/mL (≈ 312 µM)
Pseudomonas aeruginosa
  MIC: 64 µg/mL (≈ 312 µM)

## CCO/N=C(/C/C=N/OCC)c1ccc(CC)cc1
Staphylococcus aureus [1]
  MIC: 32 µg/mL (≈ 122 µM)
Escherichia coli
  MIC: > 64 µg/mL
Pseudomonas aeruginosa
  MIC: > 64 µg/mL

## CO/N=C/CC(=O)c1ccc(C(C)C)cc1
Staphylococcus aureus [2]
  MIC: 8 µg/mL (≈ 36.5 µM)
Staphylococcus aureus [3]
  MIC: 8 µg/mL (≈ 36.5 µM)
Staphylococcus aureus [4]
  MIC: 8 µg/mL (≈ 36.5 µM)
Staphylococcus aureus [5]
  MIC: 8 µg/mL (≈ 36.5 µM)
Staphylococcus aureus [6]
  MIC: 4 µg/mL (≈ 18.2 µM)
Staphylococcus aureus [1]
  MIC: 2 µg/mL (≈ 9.12 µM)
Escherichia coli
  MIC: > 64 µg/mL
Pseudomonas aeruginosa
  MIC: > 64 µg/mL

## CCO/N=C/CC(=O)c1ccc(C(C)C)cc1
Staphylococcus aureus [7]
  MIC: 8 µg/mL (≈ 34.3 µM)
Staphylococcus aureus [8]
  MIC: 8 µg/mL (≈ 34.3 µM)
Staphylococcus aureus [9]
  MIC: 4 µg/mL (≈ 17.1 µM)
Staphylococcus aureus [10]
  MIC: 4 µg/mL (≈ 17.1 µM)
Staphylococcus aureus [2]
  MIC: 16 µg/mL (≈ 68.6 µM)
Staphylococcus aureus [3]
  MIC: 8 µg/mL (≈ 34.3 µM)
Staphylococcus aureus [4]
  MIC: 8 µg/mL (≈ 34.3 µM)
Staphylococcus aureus [5]
  MIC: 16 µg/mL (≈ 68.6 µM)
Staphylococcus aureus [6]
  MIC: 8 µg/mL (≈ 34.3 µM)
Staphylococcus aureus [1]
  MIC: 1 µg/mL (≈ 4.29 µM)
Escherichia coli
  MIC: > 64 µg/mL
Pseudomonas aeruginosa
  MIC: > 64 µg/mL
Staphylococcus aureus [11]
  MIC: 4 µg/mL (≈ 17.1 µM)
Staphylococcus aureus [12]
  MIC: 16 µg/mL (≈ 68.6 µM)
Staphylococcus aureus [13]
  MIC: 4 µg/mL (≈ 17.1 µM)
Staphylococcus aureus [14]
  MIC: 2 µg/mL (≈ 8.57 µM)
Staphylococcus aureus [15]
  MIC: 1 µg/mL (≈ 4.29 µM)
Staphylococcus aureus [16]
  MIC: 4 µg/mL (≈ 17.1 µM)

## CO/N=C(/C/C=N/OC)c1ccc(C(C)C)cc1
Staphylococcus aureus [1]
  MIC: 32 µg/mL (≈ 129 µM)
Escherichia coli
  MIC: > 64 µg/mL
Pseudomonas aeruginosa
  MIC: > 64 µg/mL

## CCO/N=C(/C/C=N/OCC)c1ccc(C(C)C)cc1
Staphylococcus aureus [1]
  MIC: 32 µg/mL (≈ 116 µM)
Escherichia coli
  MIC: > 64 µg/mL
Pseudomonas aeruginosa
  MIC: > 64 µg/mL

## CCCCCc1ccc(/C(C/C=N/OCC)=N\OCC)cc1
Staphylococcus aureus [1]
  MIC: 64 µg/mL (≈ 210 µM)
Escherichia coli
  MIC: > 64 µg/mL
Pseudomonas aeruginosa
  MIC: > 64 µg/mL

## NC(=S)N/N=C/CC(=O)c1ccccc1
Staphylococcus aureus [1]
  MIC: > 64 µg/mL
Escherichia coli
  MIC: > 64 µg/mL
Pseudomonas aeruginosa
  MIC: > 64 µg/mL

## O=C(C/C=N/O)c1ccccc1
Staphylococcus aureus [1]
  MIC: 64 µg/mL (≈ 392 µM)
Escherichia coli
  MIC: > 64 µg/mL
Pseudomonas aeruginosa
  MIC: > 64 µg/mL

## CCCCCc1ccc(/C(C/C=N/OC)=N\OC)cc1
Staphylococcus aureus [1]
  MIC: 64 µg/mL (≈ 232 µM)
Escherichia coli
  MIC: > 64 µg/mL
Pseudomonas aeruginosa
  MIC: > 64 µg/mL

## CC[C@H]1OC(=O)[C@H](C)[C@@H](O[C@H]2C[C@@](C)(OC)[C@@H](O)[C@H](C)O2)[C@H](C)[C@@H](O[C@@H]2O[C@H](C)C[C@H](N(C)C)[C@H]2O)[C@](C)(OC)C[C@@H](C)C(=O)[C@H](C)[C@@H](O)[C@]1(C)O [CLARITHROMYCIN]
Staphylococcus aureus [1]
  MIC: 0.12 µg/mL (≈ 0.16 µM)
Escherichia coli
  MIC: 32 µg/mL (≈ 42.8 µM)
Pseudomonas aeruginosa
  MIC: > 64 µg/mL

## CCCCCCCCCC(=O)CC=O [HOUTTUYNIN]
Staphylococcus aureus [2]
  MIC: 16 µg/mL (≈ 80.7 µM)
Staphylococcus aureus [3]
  MIC: 16 µg/mL (≈ 80.7 µM)
Staphylococcus aureus [4]
  MIC: 16 µg/mL (≈ 80.7 µM)
Staphylococcus aureus [5]
  MIC: 16 µg/mL (≈ 80.7 µM)
Staphylococcus aureus [6]
  MIC: 16 µg/mL (≈ 80.7 µM)
Staphylococcus aureus [1]
  MIC: 32 µg/mL (≈ 161 µM)

## C[C@H]1COc2c(N3CCN(C)CC3)c(F)cc3c(=O)c(C(=O)O)cn1c23.C[C@H]1COc2c(N3CCN(C)CC3)c(F)cc3c(=O)c(C(=O)O)cn1c23.O [LEVOFLOXACIN]
Staphylococcus aureus [7]
  MIC: 0.25 µg/mL
Staphylococcus aureus [8]
  MIC: 0.25 µg/mL
Staphylococcus aureus [9]
  MIC: 0.25 µg/mL
Staphylococcus aureus [10]
  MIC: 0.5 µg/mL
Staphylococcus aureus [2]
  MIC: 8 µg/mL
Staphylococcus aureus [3]
  MIC: 8 µg/mL
Staphylococcus aureus [4]
  MIC: 16 µg/mL
Staphylococcus aureus [5]
  MIC: 16 µg/mL
Staphylococcus aureus [6]
  MIC: 16 µg/mL
Staphylococcus aureus [1]
  MIC: 0.25 µg/mL
Escherichia coli
  MIC: 0.025 µg/mL
Pseudomonas aeruginosa
  MIC: 0.5 µg/mL
Staphylococcus aureus [11]
  MIC: 0.25 µg/mL
Staphylococcus aureus [12]
  MIC: 0.5 µg/mL
Staphylococcus aureus [13]
  MIC: 0.25 µg/mL
Staphylococcus aureus [14]
  MIC: 0.25 µg/mL
Staphylococcus aureus [15]
  MIC: 0.125 µg/mL
Staphylococcus aureus [16]
  MIC: 0.5 µg/mL

## CCCCCCCCCC(=O)CC(O)S(=O)(=O)[O-].[Na+] (configuration not stated) [SODIUM HOUTTUYFONATE]
Staphylococcus aureus [7]
  MIC: 64 µg/mL
Staphylococcus aureus [8]
  MIC: 64 µg/mL
Staphylococcus aureus [9]
  MIC: 64 µg/mL
Staphylococcus aureus [10]
  MIC: 32 µg/mL
Staphylococcus aureus [11]
  MIC: 64 µg/mL
Staphylococcus aureus [12]
  MIC: 64 µg/mL
Staphylococcus aureus [13]
  MIC: 64 µg/mL
Staphylococcus aureus [14]
  MIC: 64 µg/mL
Staphylococcus aureus [15]
  MIC: 32 µg/mL
Staphylococcus aureus [16]
  MIC: 64 µg/mL
